{"source": "paper PMC4120251", "about": "(Journal of Alzheimer's disease : JAD, 2013)", "key": {"[1]": {"experiment": "Plasma total cholesterol in APP/PS1ΔE9 mice", "format": "in vivo, mouse", "details": "peptide group before treatment, mean ± SEM, n = 8", "in_short": "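Plasma total cholesterol was determined colorimetrically with Infinity cholesterol reagent at baseline and after 6 weeks of treatment. Mice were 4-month-old male transgenics.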"}, "[2]": {"format": "in vivo, mouse", "details": "ApoE null mice"}, "[3]": {"system": "Iba-1 activated microglia", "experiment": "Activated microglia by Iba-1 immunostaining", "format": "in vivo", "details": "APP/PS1ΔE9 mice, 50 μg/mouse RO 3 times a week for 6 weeks, n = 8", "in_short": "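Right hemisphere fixed in buffered formaldehyde after saline perfusion under ketamine/xylazine. Free-floating 30 μm sections were stained with rabbit polyclonal anti-Iba-1 (1:250) and a Vectastain rabbit IgG kit. Four coronal sections per brain were imaged and converted to grayscale. Iba-1-positive area was measured over cortex and hippocampus and expressed as burden (% stained surface of total area). Mice were 4-month-old males.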"}, "IL-6": {"system": "IL-6", "experiment": "IL-6 ELISA in TBS soluble brain homogenate", "format": "in vivo", "details": "APP/PS1ΔE9 mice, 50 μg/mouse RO 3 times a week for 6 weeks, p < 0.05", "in_short": "(§1)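 Saline-perfused cortex and hippocampus were homogenized in 15 volumes of ice-cold TBS (pH 7.4) with protease inhibitors. Homogenate was spun at 20,000g for 20 min at 4°C, and the supernatant (TBS-soluble fraction) was assayed with a commercial sandwich ELISA following the kit protocol. Values were normalized to total protein (BCA). Mice were 4-month-old males; controls received an equal volume of saline.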"}, "TNF-α": {"system": "TNF-α", "experiment": "TNF-α ELISA in TBS soluble brain homogenate", "format": "in vivo", "details": "APP/PS1ΔE9 mice, 50 μg/mouse RO 3 times a week for 6 weeks, p < 0.05", "in_short": "as §1"}, "[4]": {"experiment": "Tissue bioavailability: 14C-labeled peptide in brain", "format": "in vivo, mouse", "details": "14C-labeled peptide via tail vein, brain at 6 h"}, "U251 astrocytes [5]": {"system": "U251 astrocytes", "experiment": "Cell viability, MTT assay", "format": "cell-based, human", "details": "U251 cells, 0 to 10 μg/ml, 24 h, n = 4", "in_short": "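U251-MG astroglioma cells were grown in DMEM/Ham's F-12 with 10 mM HEPES, 2 mM L-glutamine, penicillin/streptomycin and 10% FBS. Cells were exposed to test compound for 24 h, and viability was read by MTT reduction using a TOX-1 kit.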"}, "U251 astrocytes [6]": {"system": "U251 astrocytes", "experiment": "Secretion of ApoE, human ApoE ELISA of media", "format": "cell-based", "details": "no ox-PAPC or oAβ42, ApoE in media by ELISA, n = 6"}, "[7]": {"details": "in vivo; cited from earlier work"}}, "note": "Like-named read-outs stand apart in the source and are kept apart here."}
{"substance": "Ac-LRKLRKRLLRDWLKAFYDKVAEKLKEAF-NH2 [Ac-hE18A-NH2]", "values": [{"measurement": "plasma cholesterol at baseline", "setting": "[1]", "value": "165.3 ± 10.3", "unit": "mg/dL"}, {"measurement": "change in plasma cholesterol levels compared to baseline", "setting": "[2]; retro-orbital (RO), 5 min", "value": "52 ± 3", "unit": "%"}, {"measurement": "change in plasma cholesterol levels compared to baseline", "setting": "[2]; retro-orbital (RO), 5 h", "value": "17.2 ± 2", "unit": "%"}, {"measurement": "change in plasma cholesterol levels compared to baseline", "setting": "[2]; tail vein, 5 min", "value": "52 ± 4", "unit": "%"}, {"measurement": "change in plasma cholesterol levels compared to baseline", "setting": "[2]; tail vein, 5 h", "value": "14 ± 1", "unit": "%"}, {"measurement": "reduction in the amount of activated microglia (Iba-1 staining)", "setting": "[3]", "value": 13, "unit": "%"}, {"measurement": "number of Iba-1 immunopositive activated microglia versus saline", "setting": "[3]; p < 0.05", "value": "significantly reduced"}, {"measurement": "IL-6 level in TBS soluble fraction of brain homogenate versus control", "setting": "IL-6", "value": "decreased significantly"}, {"measurement": "TNF-α level in TBS soluble fraction of brain homogenate versus control", "setting": "TNF-α", "value": "decreased significantly"}, {"measurement": "peptide crossing BBB, fraction of the injected dose", "setting": "[4]", "value": "0.13 % of the injected dose"}, {"measurement": "toxicity (cell viability) compared to control", "setting": "U251 astrocytes [5]", "value": "no toxicity"}, {"measurement": "enhancement of ApoE secretion by peptide by itself", "setting": "U251 astrocytes [6]", "value": "about 25%"}, {"measurement": "half-life in plasma, rapid phase", "setting": "[7]", "value": 1.6, "unit": "min"}, {"measurement": "half-life in plasma, slow phase", "setting": "[7]", "value": 96.6, "unit": "min"}]}
